pIC50: −log10 of the molar value. Converted amounts (≈) assume the structure as drawn. The source made the active and inactive calls. The calls are words filed in the database; no cut-off is given here.
Legend:
Rattus norvegicus [1] = assay: Antinociceptive activity in po dosed formalin-challenged Sprague-Dawley rat assessed as latency in paw licking during phase 1 administered 3 hrs prior to formalin-challenge measured up to 5 mins post formalin challenge; assay type: functional, organism-based
Procedure, shortened: (§1)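 Sprague–Dawley rats (n = 9/group) were dosed by oral gavage 3 h before formalin, at 0, 19, 49 and 99 µmol/kg, as a nanosuspension in 1% PVP K30/0.2% SDS. Formalin was 100 µL of 2.0% injected s.c. into the dorsal left hind paw. Paw-licking time was scored over 35 min: phase 1 at 0–5 min, phase 2 at 15–35 min. Results were given as % of vehicle, with total plasma concentration as mean SD. Statistics were one-way ANOVA, then unpaired one-tailed t-test.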

[2] = molecular target: Sodium channel protein type 9 subunit alpha (Homo sapiens, UniProt Q15858); assay: Inhibition of human NaV1.7 expressed in HEK293 cells by whole-cell voltage clamp assay; assay type: cell-based
Procedure, shortened: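 Human NaV1.7 α-subunit stably expressed in HEK293 cells. Currents were recorded by perforated whole-cell automated planar patch clamp (IonWorks Quattro) in D-PBS external solution with 5.5 mM glucose. Cells were held at −65 mV, and a train of eight 30 ms steps to −20 mV at 3 Hz was applied. Half-log serial dilutions were made in DMSO, giving 0.3% DMSO in the recording solution.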

[3] = molecular target: Voltage-gated inwardly rectifying potassium channel KCNH2 (Homo sapiens, UniProt Q12809); assay: Inhibition of human ERG expressed in CHO cells by IonWorks HT assay; assay type: cell-based
Chain of Voltage-gated inwardly rectifying potassium channel KCNH2 (Q12809 whole entry): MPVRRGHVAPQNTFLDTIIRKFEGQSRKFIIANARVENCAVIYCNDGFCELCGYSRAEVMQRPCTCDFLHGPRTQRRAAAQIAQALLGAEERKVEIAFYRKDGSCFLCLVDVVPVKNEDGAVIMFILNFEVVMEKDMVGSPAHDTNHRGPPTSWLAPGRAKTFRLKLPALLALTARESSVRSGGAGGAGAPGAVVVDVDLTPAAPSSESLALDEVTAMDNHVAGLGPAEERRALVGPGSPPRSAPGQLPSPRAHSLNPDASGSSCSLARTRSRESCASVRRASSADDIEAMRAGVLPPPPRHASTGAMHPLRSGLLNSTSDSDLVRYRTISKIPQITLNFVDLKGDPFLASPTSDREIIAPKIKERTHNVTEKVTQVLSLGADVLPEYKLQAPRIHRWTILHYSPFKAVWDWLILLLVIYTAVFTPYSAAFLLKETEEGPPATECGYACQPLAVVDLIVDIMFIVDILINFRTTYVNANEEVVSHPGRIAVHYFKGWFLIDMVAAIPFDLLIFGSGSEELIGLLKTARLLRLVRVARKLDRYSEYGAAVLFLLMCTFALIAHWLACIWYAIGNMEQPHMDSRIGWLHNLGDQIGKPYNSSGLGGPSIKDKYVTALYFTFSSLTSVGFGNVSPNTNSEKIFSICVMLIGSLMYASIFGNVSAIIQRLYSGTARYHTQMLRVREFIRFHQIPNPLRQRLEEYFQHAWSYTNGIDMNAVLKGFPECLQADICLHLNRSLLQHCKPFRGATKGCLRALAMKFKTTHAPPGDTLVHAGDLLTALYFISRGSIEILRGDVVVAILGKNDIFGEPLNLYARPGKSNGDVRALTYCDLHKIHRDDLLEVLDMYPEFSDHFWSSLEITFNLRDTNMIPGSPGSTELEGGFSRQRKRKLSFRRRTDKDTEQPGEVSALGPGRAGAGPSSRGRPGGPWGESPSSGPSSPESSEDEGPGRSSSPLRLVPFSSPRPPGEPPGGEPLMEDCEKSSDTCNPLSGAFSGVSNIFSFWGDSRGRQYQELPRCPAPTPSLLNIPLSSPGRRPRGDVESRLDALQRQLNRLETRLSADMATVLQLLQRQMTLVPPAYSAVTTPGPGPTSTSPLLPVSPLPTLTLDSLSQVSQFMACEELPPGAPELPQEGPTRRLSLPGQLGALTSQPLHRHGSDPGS

[4] = molecular target: T1, C-C chemokine receptor type 1 (Homo sapiens) (UniProt P32246); assay: Increase in [125I]MIP-1alpha binding to CCR1 at 10 uM
T1 sequence (whole entry): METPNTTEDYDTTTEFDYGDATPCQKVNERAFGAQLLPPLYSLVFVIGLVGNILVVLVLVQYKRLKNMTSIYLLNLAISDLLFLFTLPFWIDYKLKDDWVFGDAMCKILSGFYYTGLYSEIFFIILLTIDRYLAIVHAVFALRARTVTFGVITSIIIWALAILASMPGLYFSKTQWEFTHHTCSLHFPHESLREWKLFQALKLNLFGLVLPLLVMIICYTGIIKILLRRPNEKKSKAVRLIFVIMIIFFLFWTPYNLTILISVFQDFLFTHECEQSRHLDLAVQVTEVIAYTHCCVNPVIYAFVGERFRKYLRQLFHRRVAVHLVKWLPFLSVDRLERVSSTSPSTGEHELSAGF

Cannabinoid receptor 1 [5] = molecular target: T2, Cannabinoid receptor 1 (Homo sapiens, UniProt P21554); assay: Displacement of [3H]SR141716A from CB1 receptor at 10 uM
T2 sequence (P21554 whole entry): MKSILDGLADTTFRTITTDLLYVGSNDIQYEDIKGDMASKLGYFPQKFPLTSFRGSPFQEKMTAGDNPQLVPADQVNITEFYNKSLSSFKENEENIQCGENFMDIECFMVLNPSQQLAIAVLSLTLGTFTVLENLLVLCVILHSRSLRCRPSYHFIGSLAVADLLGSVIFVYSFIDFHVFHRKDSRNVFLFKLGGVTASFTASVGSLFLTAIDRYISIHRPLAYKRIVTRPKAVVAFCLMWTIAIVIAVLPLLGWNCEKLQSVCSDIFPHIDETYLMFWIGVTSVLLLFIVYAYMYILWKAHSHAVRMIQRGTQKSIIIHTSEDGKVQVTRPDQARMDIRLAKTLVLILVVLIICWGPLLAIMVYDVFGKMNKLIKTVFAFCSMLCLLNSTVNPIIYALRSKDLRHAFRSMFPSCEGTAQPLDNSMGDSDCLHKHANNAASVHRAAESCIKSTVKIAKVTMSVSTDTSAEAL

Liver microsomes [6] = assay: Intrinsic clearance in rat liver microsomes assessed per ug of protein; assay type: ADME, Microsome
Plasma = assay: Plasma concentration in formalin-challenged Sprague-Dawley rat at 49 umol/kg, po administered 3 hrs prior to formalin-challenge measured up to 5 mins post formalin challenge; assay type: ADME, organism-based; conditions: in vivo; procedure, shortened: as §1
Liver microsomes [7] = assay: Intrinsic clearance in human liver microsomes assessed per ug of protein; assay type: ADME, Microsome
[8] = Solubility of the compound; assay type: physicochemical
Rattus norvegicus [9] = assay: Dose normalized AUC in Sprague-Dawley rat at 3 umol/kg, iv; assay type: ADME, organism-based; conditions: in vivo
Procedure, shortened: (§2)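 Rat pharmacokinetics used fasted male Sprague–Dawley rats, three animals per administration route per compound. The intravenous dose was 3 µmol/kg, with a separate oral arm.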

[10] = Oral bioavailability in Sprague-Dawley rat at 10 umol/kg; assay type: ADME, organism-based; conditions: in vivo; procedure, shortened: as §2
Cannabinoid receptor 1 [11] = molecular target: T2, Cannabinoid receptor 1; assay: Displacement of [3H]SR141716A from CB1 receptor
[12] = Volume of distribution at steady state in Sprague-Dawley rat at 3 umol/kg, iv; assay type: ADME, organism-based; conditions: in vivo, read-out: Vdss; procedure, shortened: as §2
[13] = Half life in Sprague-Dawley rat at 10 umol/kg, po; assay type: ADME, organism-based; conditions: in vivo; procedure, shortened: as §2
[14] = Tmax in Sprague-Dawley rat at 10 umol/kg, po; assay type: ADME, organism-based; conditions: in vivo; procedure, shortened: as §2
[15] = Clearance in Sprague-Dawley rat at 3 umol/kg, iv; assay type: ADME, organism-based; conditions: in vivo; procedure, shortened: as §2
Rattus norvegicus [16] = assay: Dose normalized AUC in Sprague-Dawley rat at 10 umol/kg, po; assay type: ADME, organism-based; conditions: in vivo; procedure, shortened: as §2
[17] = Cmax in Sprague-Dawley rat at 10 umol/kg, po; assay type: ADME, organism-based; parameters: dose 10 umol/kg, route oral; conditions: in vivo; procedure, shortened: as §2
[18] = molecular target: Sodium channel protein type 5 subunit alpha (Homo sapiens, UniProt Q14524); assay: Inhibition of human NaV1.5 expressed in CHO cells by IonWorks assay; assay type: cell-based
Chain of Sodium channel protein type 5 subunit alpha (Q14524 whole entry): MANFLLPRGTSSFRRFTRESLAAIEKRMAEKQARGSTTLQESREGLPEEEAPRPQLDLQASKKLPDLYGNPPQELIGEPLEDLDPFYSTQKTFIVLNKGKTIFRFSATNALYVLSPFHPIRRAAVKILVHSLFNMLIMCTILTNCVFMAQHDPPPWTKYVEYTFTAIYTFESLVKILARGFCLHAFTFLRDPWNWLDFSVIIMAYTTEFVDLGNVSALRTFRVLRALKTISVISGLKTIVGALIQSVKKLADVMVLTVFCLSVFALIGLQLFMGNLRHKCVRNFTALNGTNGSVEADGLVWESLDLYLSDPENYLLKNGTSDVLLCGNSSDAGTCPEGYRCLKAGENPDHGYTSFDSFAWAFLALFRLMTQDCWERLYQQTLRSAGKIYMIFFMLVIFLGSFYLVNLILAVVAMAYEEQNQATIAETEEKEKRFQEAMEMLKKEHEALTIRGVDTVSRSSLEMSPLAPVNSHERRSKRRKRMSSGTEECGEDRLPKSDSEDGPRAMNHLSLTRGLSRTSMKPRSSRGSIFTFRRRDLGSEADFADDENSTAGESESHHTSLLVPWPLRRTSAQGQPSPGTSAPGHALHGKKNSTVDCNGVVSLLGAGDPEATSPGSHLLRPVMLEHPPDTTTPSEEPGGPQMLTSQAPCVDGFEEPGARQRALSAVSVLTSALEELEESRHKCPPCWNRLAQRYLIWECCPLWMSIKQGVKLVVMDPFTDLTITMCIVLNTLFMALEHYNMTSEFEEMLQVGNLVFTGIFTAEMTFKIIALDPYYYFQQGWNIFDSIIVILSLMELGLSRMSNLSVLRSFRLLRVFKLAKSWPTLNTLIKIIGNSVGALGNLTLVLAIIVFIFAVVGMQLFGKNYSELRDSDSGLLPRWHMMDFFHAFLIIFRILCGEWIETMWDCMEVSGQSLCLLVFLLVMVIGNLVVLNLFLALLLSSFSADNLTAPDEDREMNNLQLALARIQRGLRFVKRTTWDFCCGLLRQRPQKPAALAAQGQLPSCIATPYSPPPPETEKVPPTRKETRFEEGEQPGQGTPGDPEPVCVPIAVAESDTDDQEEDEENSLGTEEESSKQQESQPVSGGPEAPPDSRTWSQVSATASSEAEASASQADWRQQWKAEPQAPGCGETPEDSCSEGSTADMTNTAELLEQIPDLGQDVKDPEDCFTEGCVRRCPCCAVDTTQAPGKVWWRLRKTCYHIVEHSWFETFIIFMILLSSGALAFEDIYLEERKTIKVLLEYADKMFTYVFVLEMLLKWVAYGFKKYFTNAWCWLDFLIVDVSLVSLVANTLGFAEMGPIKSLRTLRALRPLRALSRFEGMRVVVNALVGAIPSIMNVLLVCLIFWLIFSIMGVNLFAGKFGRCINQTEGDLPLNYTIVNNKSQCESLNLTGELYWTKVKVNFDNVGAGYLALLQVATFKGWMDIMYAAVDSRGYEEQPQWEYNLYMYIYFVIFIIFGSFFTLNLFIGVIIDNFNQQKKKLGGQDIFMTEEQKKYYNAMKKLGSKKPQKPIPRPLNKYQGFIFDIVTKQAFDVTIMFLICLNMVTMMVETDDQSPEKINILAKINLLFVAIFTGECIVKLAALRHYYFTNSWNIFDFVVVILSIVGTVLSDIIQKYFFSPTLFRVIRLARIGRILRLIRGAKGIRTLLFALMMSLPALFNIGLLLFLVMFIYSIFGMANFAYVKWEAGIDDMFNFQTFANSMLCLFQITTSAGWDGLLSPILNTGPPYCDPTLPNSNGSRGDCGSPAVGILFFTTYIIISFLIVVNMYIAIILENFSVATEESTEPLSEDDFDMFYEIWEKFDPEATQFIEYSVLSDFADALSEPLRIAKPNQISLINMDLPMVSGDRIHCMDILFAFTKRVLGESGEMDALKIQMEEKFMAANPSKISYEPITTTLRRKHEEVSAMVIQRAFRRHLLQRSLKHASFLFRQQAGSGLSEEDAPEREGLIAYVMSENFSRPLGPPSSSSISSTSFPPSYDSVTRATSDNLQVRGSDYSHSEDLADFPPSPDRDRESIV

[19] = molecular target: 5-hydroxytryptamine receptor 1B (Homo sapiens) (UniProt P28222); assay: Activity at 5HT1B receptor
Chain of 5-hydroxytryptamine receptor 1B (Homo sapiens) (P28222 whole entry): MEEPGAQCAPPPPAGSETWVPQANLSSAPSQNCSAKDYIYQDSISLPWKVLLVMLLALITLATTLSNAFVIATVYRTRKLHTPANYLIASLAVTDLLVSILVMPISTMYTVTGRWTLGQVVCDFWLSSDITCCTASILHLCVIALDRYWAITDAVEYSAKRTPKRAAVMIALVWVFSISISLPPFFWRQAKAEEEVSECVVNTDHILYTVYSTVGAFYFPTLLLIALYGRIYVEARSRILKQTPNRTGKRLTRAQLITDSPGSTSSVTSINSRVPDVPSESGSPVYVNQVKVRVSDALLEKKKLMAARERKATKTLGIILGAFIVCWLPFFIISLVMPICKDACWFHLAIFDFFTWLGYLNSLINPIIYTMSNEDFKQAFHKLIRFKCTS

[20] = Half life in Sprague-Dawley rat at 3 umol/kg, iv; assay type: ADME, organism-based; conditions: in vivo; procedure, shortened: as §2
[21] = Displacement of [3H]nitrobenzylthioinosine from adenosine transporter; parameters: species or system Homo sapiens
[22] = molecular target: T3, 5-hydroxytryptamine receptor 1A (Homo sapiens) (UniProt P08908); assay: Activity at 5HT1A receptor
T3 sequence (whole entry): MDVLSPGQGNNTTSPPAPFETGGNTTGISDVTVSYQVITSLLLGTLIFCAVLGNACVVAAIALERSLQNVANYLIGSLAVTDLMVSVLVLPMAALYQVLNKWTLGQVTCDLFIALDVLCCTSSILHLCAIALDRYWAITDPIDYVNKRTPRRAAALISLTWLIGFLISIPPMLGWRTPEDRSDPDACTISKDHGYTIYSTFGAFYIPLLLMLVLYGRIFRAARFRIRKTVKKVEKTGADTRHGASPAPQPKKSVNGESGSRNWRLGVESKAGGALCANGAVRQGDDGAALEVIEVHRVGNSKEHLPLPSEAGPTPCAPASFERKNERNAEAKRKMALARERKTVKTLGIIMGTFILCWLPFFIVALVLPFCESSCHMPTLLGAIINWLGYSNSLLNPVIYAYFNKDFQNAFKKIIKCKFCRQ

Rattus norvegicus [23] = assay: Antinociceptive activity in formalin-challenged Sprague-Dawley rat assessed as latency in paw licking during phase 1 at 49 umol/kg, po administered 3 hrs prior to formalin-challenge measured up to 5 mins post formalin challenge relative to control; assay type: functional; procedure, shortened: as §1
Rattus norvegicus [24] = assay: Antinociceptive activity in formalin-challenged Sprague-Dawley rat assessed as latency in paw licking during phase 2 at […], po administered 3 hrs prior to formalin-challenge measured up to 15 to 35 mins post formalin challenge; assay type: functional, organism-based; procedure, shortened: as §1
Cannabinoid receptor 1 [25] = molecular target: T2, Cannabinoid receptor 1; assay: Agonist activity at CB1 receptor by [35gammaS]GTP incorporation assay; assay type: functional
Homo sapiens = organism: Homo sapiens; assay: Displacement of [3H]nitrobenzylthioinosine from adenosine transporter at 10 uM

## COc1cnc(-c2cccc3c2C[C@H](NC(=O)c2ccc(COCC(F)(F)F)nc2)CO3)cn1
Rattus norvegicus [1]
  Activity: Dose-dependent effect
[2]
  pIC50: 7.10
[3]
  pIC50: 4.90
[4]
  Activity: 127%
Cannabinoid receptor 1 [5]
  inhibition: 55%
Liver microsomes [6]
  CLint: < 10 µL/min/mg
Plasma
  concentration: 5000 nM
Liver microsomes [7]
  CLint: < 10 µL/min/mg
[8]
  solubility: 34 µM (≈ 16.1 µg/mL)
Rattus norvegicus [9]
  AUC/dose: 0.6 kg·h/L
[10]
  bioavailability: 44%
Cannabinoid receptor 1 [11]
  pIC50: 5.30
[12]
  Vd: 4.2 L/kg
[13]
  half-life: 4.8 h
[14]
  Tmax: 2.5 h
[15]
  clearance: 25 mL/min/kg
Rattus norvegicus [16]
  AUC/dose: 0.3 kg·h/L
[17]
  Cmax: 300 nM
[18]
  pIC50: 4.90
[19]
  Activity: inactive
[20]
  half-life: 2.2 h
[21]
  pIC50: 5.74
[22]
  Activity: inactive
Rattus norvegicus [23]
  Activity: 66%
Rattus norvegicus [24]
  Activity: inactive
Cannabinoid receptor 1 [25]
  Activity: inactive
Homo sapiens
  inhibition: 66%

— ChEMBL document CHEMBL2069242, “Structure and activity relationship in the (S)-N-chroman-3-ylcarboxamide series of voltage-gated sodium channel blockers” (Bioorg Med Chem Lett, 2012)
